pIC50: −log10 of the molar value.
Key:
B16 = assay: Inhibition of murine B16 melanoma cell proliferation measured by the MTT assay; format: functional, cell-based; details: Mus musculus
How it was run: (§1)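 Murine L1210 leukemia and B16 melanoma cells were grown in RPMI 1640 with 10% fetal calf serum, 2 mM L-glutamine, penicillin/streptomycin and 10 mM HEPES (pH 7.4). Cells were exposed to nine serial drug dilutions in triplicate for about four doubling times (L1210 48 h, B16 96 h), then read by microculture tetrazolium (MTT) assay. IC50 is the concentration halving optical density versus untreated controls, averaged over ≥2 independent experiments.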

L1210 = assay: Inhibition of murine L1210 leukemia cell proliferation measured by the MTT assay; format: functional, cell-based; details: Mus musculus; how it was run: as §1
Mus musculus [1] = assay: Long-term survivors among 7 mice infected with B16 melanoma, scored on day 90 at 20 mg/kg dose on day 1; format: functional
Mus musculus [2] = assay: Long-term survivors among 7 mice infected with P388 leukemia, scored on day 60 at 20 mg/kg dose on day 1; format: functional
How it was run: (§2)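 B6D2F1 mice in groups of 6–7 received 10^6 P388 cells ip on day 0. Dihydrochloride salts dissolved in water were injected iv on day 1 or on days 1, 5 and 9, at three doses and then five. Read-outs were % T/C (median survival treated/control × 100) and long-term survivors on day 60, both at the optimal dose (no toxic death, weight loss <20%).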

Mus musculus [3] = assay: Percent median survival time of mice injected with P388 leukemia, at a subcutaneous compound dose of 10 mg/kg; format: functional
Mus musculus [4] = assay: Percent median survival time of mice injected with P388 leukemia, at a subcutaneous compound dose of 20 mg/kg; format: functional
Mus musculus [5] = assay: Percent median survival time of mice injected with B16 melanoma, at a intraperitoneal compound dose of 40 mg/kg
Mus musculus [6] = assay: Long-term survivors among 6 mice infected with P388 leukemia, scored on day 60 at 80 mg/kg dose; format: functional
How it was run: (§3)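 B6D2F1 mice in groups of 6–7 were inoculated ip on day 0 with 10^6 P388 cells. Dihydrochloride salts were dissolved in water and given iv on day 1 or on days 1, 5 and 9. Doses ranged from a low nontoxic dose to a toxic one. Long-term survivors were counted at day 60.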

Mus musculus [7] = assay: Percent median survival time of mice intraperitoneally injected with P388 leukemia was determined from tested at 80 mg/kg at day1,5,9 dose to that of control; format: functional; details: route intraperitoneal
How it was run: (§4)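 P388 leukemia in B6D2F1 mice (groups of 6–7), 10^6 cells inoculated ip on day 0. Dihydrochloride salts were dissolved in water and given iv on day 1 or on days 1, 5, 9. Three doses were tested, then five if active. %T/C = median survival treated/control × 100, reported at the optimal dose (no toxic death, weight loss <20%), from one or two representative experiments.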

Mus musculus [8] = assay: Percent median survival time of mice intraperitoneally injected with P388 leukemia was determined from tested at 160 mg/kg at day1 dose to that of control; format: functional; how it was run: as §4
Mus musculus [9] = assay: Long-term survivors among 6 mice infected with P388 leukemia, scored on day 60 at 160 mg/kg dose; format: functional; how it was run: as §3
Mus musculus [10] = assay: Percent median survival time of mice injected with B16 melanoma, at a intraperitoneal compound dose of 20 mg/kg
Mus musculus [11] = assay: Long-term survivors among 7 mice infected with B16 melanoma, scored on day 90 at 10 mg/kg dose on day 1; format: functional
Mus musculus [12] = assay: Long-term survivors among 7 mice infected with P388 leukemia, scored on day 60 at 10 mg/kg dose on day 1; format: functional; how it was run: as §2
Mus musculus [13] = assay: Percent median survival time of mice injected with P388 leukemia, at a subcutaneous compound dose of 10 mg/kg on day 1; format: functional
Mus musculus [14] = assay: Percent median survival time of mice injected with P388 leukemia, at a subcutaneous compound dose of 10 mg/kg on day 1, 5, 9; format: functional
Mus musculus [15] = assay: Percent median survival time of mice injected with B16 melanoma, at a intraperitoneal compound dose of 10 mg/kg
Mus musculus [16] = assay: Long-term survivors among 14 mice infected with P388 leukemia, scored on day 60 at 40 mg/kg dose on day 1; format: functional; how it was run: as §3
Mus musculus [17] = species on record: Mus musculus; assay: Long-term survivors among 14 mice infected with B16 melanoma, scored on day 90 at optimal dose on days 1-9
Mus musculus [18] = assay: Percent median survival time of mice injected with P388 leukemia, at a intravenous compound dose of 40 mg/kg
Mus musculus [19] = assay: Long-term survivors among 14 mice infected with P388 leukemia, scored on day 60 at 320 mg/kg dose on day 1; format: functional; how it was run: as §3
Mus musculus [20] = species on record: Mus musculus; assay: Long-term survivors among 14 mice infected with B16 melanoma, scored on day 90 at optimal dose on days 1-9; remark: listed apart in the source
Mus musculus [21] = assay: Percent median survival time of mice injected with P388 leukemia, at a intravenous compound dose of 80 mg/kg
Mus musculus [22] = assay: Percent median survival time of mice injected with P388 leukemia, at a intravenous compound dose of 320 mg/kg
Mus musculus [23] = assay: Long-term survivors among 6 mice infected with P388 leukemia, scored on day 60 at 40 mg/kg dose on day 1, 5, 9; format: functional; how it was run: as §3
Mus musculus [24] = assay: Long-term survivors among 7 mice infected with P388 leukemia, scored on day 90 at 10 mg/kg dose; format: functional
Mus musculus [25] = assay: Long-term survivors among 6 mice infected with P388 leukemia, scored on day 60 at 40 mg/kg dose on day 1; format: functional; how it was run: as §3
Mus musculus [26] = assay: Percent median survival time of mice intraperitoneally injected with P388 leukemia was determined from tested at 40 mg/kg at day1 dose to that of control; format: functional; details: route intraperitoneal; how it was run: as §4
Mus musculus [27] = assay: Percent median survival time of mice intraperitoneally injected with P388 leukemia was determined from tested at 40 mg/kg at day1,5,9 dose to that of control; format: functional; details: route intraperitoneal; how it was run: as §4
Mus musculus [28] = assay: Percent median survival time of mice injected with B16 melanoma, at a intraperitoneal compound dose of 5 mg/kg
Mus musculus [29] = assay: Long-term survivors among 6 mice infected with P388 leukemia, scored on day 60 at 60 mg/kg dose on day 1; format: functional; how it was run: as §3
Mus musculus [30] = assay: Long-term survivors among 6 mice infected with B16 melanoma, scored on day 90 at 10 mg/kg dose
Mus musculus [31] = assay: Percent median survival time of mice injected with P388 leukemia, at a intravenous compound dose of 60 mg/kg
Mus musculus [32] = assay: Long-term survivors among 6 mice infected with P388 leukemia, scored on day 60 at 40 mg/kg dose; format: functional; how it was run: as §3
Mus musculus [33] = assay: Long-term survivors among 6 mice infected with P388 leukemia, scored on day 60 at 20 mg/kg dose; format: functional; how it was run: as §3
Mus musculus [34] = assay: Percent median survival time of mice intraperitoneally injected with P388 leukemia was determined from tested at 20 mg/kg at day1,5,9 dose to that of control; format: functional; details: route intravenous; how it was run: as §4

| Structure (SMILES) | pIC50 (B16) | pIC50 (L1210) | LTS (Mus musculus [11]) | LTS (Mus musculus [12]) | T/C (Mus musculus [13]) [%] | T/C (Mus musculus [14]) [%] | T/C (Mus musculus [15]) [%] | also measured |
| --- | --- | --- | --- | --- | --- | --- | --- | --- |
| Cc1c2ccnc(C(=O)NCCN(C)C)c2cc2c3cc(OC(=O)NCCCC(=O)OCc4ccccc4)ccc3n(C)c12 | 7.53 | 6.52 | – | – | – | – | – | LTS (Mus musculus [1]): 0; LTS (Mus musculus [2]): 0; T/C (Mus musculus [3]): 93%; T/C (Mus musculus [4]): 103%; T/C (Mus musculus [5]): 96% |
| Cc1c2ccnc(C(=O)NCCN(C)C)c2cc2c3cc(OC(=O)N4CCOCC4)ccc3n(C)c12 | 5.75 | 6.19 | – | – | – | – | – | LTS (Mus musculus [6]): 0; T/C (Mus musculus [7]): 196%; T/C (Mus musculus [8]): 149%; LTS (Mus musculus [9]): 0; T/C (Mus musculus [10]): 139% |
| CCCCCCCCC(=O)Oc1ccc2c(c1)c1cc3c(C(=O)NCCN(C)C)nccc3c(C)c1n2C | 7.68 | 7.51 | 0 | 0 | 131 | 147 | 160 | – |
| CCCCCCCCCCCCCC(=O)Oc1ccc2c(c1)c1cc3c(C(=O)NCCN(C)C)nccc3c(C)c1n2C | 6.71 | 6.67 | – | – | – | – | 166 | LTS (Mus musculus [16]): 0; T/C (Mus musculus [3]): 153%; LTS (Mus musculus [17]): 1; T/C (Mus musculus [18]): 176% |
| CCCCCCCCCCCCNC(=O)Oc1ccc2c(c1)c1cc3c(C(=O)NCCN(C)C)nccc3c(C)c1n2C | 5.64 | 6.09 | 0 | 0 | 104 | 107 | – | T/C (Mus musculus [5]): 133% |
| Cc1c2ccnc(C(=O)NCCN(C)C)c2cc2c3cc(OC(=O)CCCCCC(=O)O)ccc3n(C)c12 | 8.49 | 8.43 | – | – | – | – | 246 | LTS (Mus musculus [19]): 5; LTS (Mus musculus [20]): 1; T/C (Mus musculus [21]): >600%; T/C (Mus musculus [22]): >600% |
| Cc1c2ccnc(C(=O)NCCN(C)C)c2cc2c3cc(OC(=O)N4CCC(N5CCCCC5)CC4)ccc3n(C)c12 | 5.57 | 6.16 | – | – | – | – | 161 | LTS (Mus musculus [23]): 0; LTS (Mus musculus [24]): 0; LTS (Mus musculus [25]): 0; T/C (Mus musculus [26]): 133%; T/C (Mus musculus [27]): 169% |
| Cc1c2ccnc(C(=O)NCCN(C)C)c2cc2c3cc(OC(=O)Cc4ccccc4)ccc3n(C)c12 | 7.65 | 7.57 | 0 | 0 | 125 | 157 | – | T/C (Mus musculus [28]): 147% |
| CC(=O)Oc1ccc2c(c1)c1cc3c(C(=O)NCCN(C)C)nccc3c(C)c1n2C | 8.21 | 8.29 | – | – | – | – | 182 | LTS (Mus musculus [23]): 0; LTS (Mus musculus [29]): 1; LTS (Mus musculus [30]): 0; T/C (Mus musculus [18]): 275%; T/C (Mus musculus [31]): 214% |
| COc1ccc2c(c1)c1cc3c(C(=O)NCCN(C)C)nccc3c(C)c1n2C | 6.48 | 6.26 | – | – | – | – | 126 | LTS (Mus musculus [24]): 0; LTS (Mus musculus [32]): 0; LTS (Mus musculus [33]): 0; T/C (Mus musculus [34]): 96%; T/C (Mus musculus [26]): 94% |

From ChEMBL document CHEMBL1132144, “Synthesis of 9-O-substituted derivatives of 9-hydroxy-5, 6-dimethyl-6H-pyrido[4,3-b]carbazole-1-carboxylic acid (2-(dimethylamino)ethyl)amide and their 10- and 11-methyl analogues with improved antitumor activity” (J Med Chem, 1999)
